Compounds with a hit are over-represented: about 4.2% of the library has one in this group of screens.
AI-2 QS modul: Vibrio harveyi AI-2 quorum sensing modulators, primary screen, JMH597 strain, luminescence/OD600 ratio | Vibrio harveyi JMH597 AI-2 luminescence/OD600 ratio, 9 h; hits give low values; strain lacks LuxN and CqsS sensors; 0 = neutral-control median | activity change, % at 7.5 µM | hit rate 0.4% among 300,000; in the data active = activity change below about -75%, passing the limit was not always enough;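 also: luminescence divided by OD600 gain over 9 h not by final OD600 alone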
KCNQ1 inh: inhibitors of human KCNQ1 channel, primary screen, cell-based, thallium flux, high-throughput; B-score at 10 µM; CHO-K1 KCNQ1, FluxOR thallium flux fluorescence; hits give high values; Potassium voltage-gated channel subfamily KQT member 1 (Homo sapiens), P51787; AID 2642, 2010; hit rate 1.3% among 310,000;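 active = compounds whose thallium flux B-score, printed positive for inhibition, exceeds three library SD while starting fluorescence stays within three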;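 also: channel opened by potassium depolarization with thallium stimulus after 20 min compound exposure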
SUMO Mot1 rescue: yeast Mot1-301 growth rescue at high temperature, primary screen, SUMOylation pathway inhibitor project, S. cerevisiae, ATP luminescence, 38.5C; S. cerevisiae Mot1-301 growth rescue; percent above DMSO median, 100 means doubled; growth rescue, % at 18.8 µM; hit rate 1% among 320,000; AID 2716, 2010;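 active = every valid replicate shows activation above 250% relative to neutral control wells; inactive = the rest, any valid replicate at or below 250%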;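 also: OY570 slx delta 5 strain wells were the positive control but not used for scaling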
hERG protect: hERG rescue from dofetilide block, primary screen, cell-based, CHO-hERG, FluxOR thallium flux, dofetilide IC70. hit rate 0.51% among 310,000. dofetilide IC70 present. AID 1511, 2009. Voltage-gated inwardly rectifying potassium channel KCNH2 (Homo sapiens), Q12809. activation (rescue from dofetilide block), less the hit threshold, % at 10 µM;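 active = activation above the mean of controls blocked by dofetilide plus 5 SD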;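 also: thallium influx through hERG after potassium depolarization seen as dye fluorescence rise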
Target sequence (Q12809 whole entry, looked up): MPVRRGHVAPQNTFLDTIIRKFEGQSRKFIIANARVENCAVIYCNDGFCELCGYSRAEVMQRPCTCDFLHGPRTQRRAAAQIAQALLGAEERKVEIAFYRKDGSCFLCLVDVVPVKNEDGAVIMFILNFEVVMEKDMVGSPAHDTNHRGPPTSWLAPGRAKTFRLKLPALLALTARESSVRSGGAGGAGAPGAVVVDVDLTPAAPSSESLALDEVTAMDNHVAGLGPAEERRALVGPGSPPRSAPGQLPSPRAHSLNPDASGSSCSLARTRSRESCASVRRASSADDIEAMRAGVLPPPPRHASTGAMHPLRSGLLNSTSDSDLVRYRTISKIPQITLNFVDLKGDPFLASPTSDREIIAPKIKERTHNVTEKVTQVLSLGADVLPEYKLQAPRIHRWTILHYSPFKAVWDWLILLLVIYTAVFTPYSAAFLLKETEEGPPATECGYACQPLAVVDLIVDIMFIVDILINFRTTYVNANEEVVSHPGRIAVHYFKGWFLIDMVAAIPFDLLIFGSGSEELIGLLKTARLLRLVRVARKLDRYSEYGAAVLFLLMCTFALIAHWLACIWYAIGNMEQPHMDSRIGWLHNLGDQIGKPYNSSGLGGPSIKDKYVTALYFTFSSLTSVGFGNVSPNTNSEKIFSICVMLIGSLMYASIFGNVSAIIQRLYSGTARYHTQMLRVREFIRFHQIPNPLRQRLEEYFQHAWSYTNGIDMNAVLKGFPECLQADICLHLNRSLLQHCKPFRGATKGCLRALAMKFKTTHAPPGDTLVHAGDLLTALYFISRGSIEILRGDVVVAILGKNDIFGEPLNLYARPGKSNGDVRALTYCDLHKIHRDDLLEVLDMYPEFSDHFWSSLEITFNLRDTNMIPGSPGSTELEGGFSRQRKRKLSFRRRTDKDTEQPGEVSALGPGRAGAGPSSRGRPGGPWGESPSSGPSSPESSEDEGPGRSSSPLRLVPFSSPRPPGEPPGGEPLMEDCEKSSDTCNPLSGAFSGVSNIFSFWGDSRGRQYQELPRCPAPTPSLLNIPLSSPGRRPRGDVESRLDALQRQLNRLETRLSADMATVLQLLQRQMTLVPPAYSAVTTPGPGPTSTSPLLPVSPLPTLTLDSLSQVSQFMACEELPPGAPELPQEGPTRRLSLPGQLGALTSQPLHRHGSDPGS
KCC2 mod: KCC2 cotransporter modulators, thallium flux, primary screen, cell-based, HEK293 KCC2, FluoZin-2 fluorescence, MLSMR; KCC2 cells, thallium flux FluoZin-2 fluorescence; B-score of Tl+ flux slope (higher = more flux/activation; lower = inhibition) at 10 µM; Solute carrier family 12 member 5 (Homo sapiens), Q9H2X9; hit rate 2.2% among 190,000; AID 1456, 2008;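 active = thallium flux slope and its plate-corrected score both differing from the plate sample mean at a set confidence after two filtering rounds, in either direction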;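 also: slope of fluorescence scaled to starting intensity during 10 to 20 s after thallium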
KCNQ1 act: potentiators or activators of KCNQ1 channel, primary screen, cell-based, thallium flux, high-throughput | CHO-K1 KCNQ1, thallium flux FluxOR fluorescence; hits give high values | B-score at 10 µM | hit rate 0.35% among 310,000;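 active = fluorescence ratio B-score, a plate-corrected score, at least three library SD, with initial intensity B-score within 5 SD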
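Material: CHO-K1 cells stably expressing KCNQ1. Medium: assay buffer for compound exposure, DMSO matched across wells. Reagent: K+/Tl+ depolarizing stimulus. Compound dosing: single-concentration screen. Times: 37 °C overnight plating, 90-min dark dye load, 20-min compound pretreatment. Technique: FluxOR Tl+ flux fluorescence.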
The depositor's hits bear a star; i = inactive; ? = inconclusive; / = no result given.

SMILES	AI-2 QS modul	KCNQ1 inh	SUMO Mot1 rescue	hERG protect	KCC2 mod	KCNQ1 act
NC(=O)COC(=O)c1ccccc1Nc1ccc(SC(F)F)cc1	1	i	-2	-9	-0.95	i
CC(Nc1ncnc2ccccc12)c1ccccc1 (configuration not stated)	27	6*	-32	-18	/	i
CCCC1=Nc2cc(C(=O)N3CCC(C(=O)OCC)CC3)ccc2Sc2ccccc21	6	i	-19	-9	/	i
CCN1CCN(C(=S)NC(=O)c2cccs2)CC1	25	i	3	-8	/	i
CCCCn1c(N)c(N(CC(C)C)C(=O)c2cc(-c3ccc(OC)c(OC)c3)nc3ccccc23)c(=O)[nH]c1=O	35	i	-11	-15	/	i
COc1ccc(CC(=O)Oc2ccc(F)c(F)c2)cc1S(=O)(=O)N1CCOCC1	9	i	-11	-16	/	i
NC(=O)NC(=O)CN1C(=O)NC(c2ccccc2)(c2ccccc2)C1=O	7	i	188	-1	/	i
O=C(O)c1cn(-c2ccccc2)nc1-c1ccc(Cl)cc1	34	i	-11	-5	-3.8*	i
CC1(C)CC(=O)C2=C(C1)OC1=C(C(=O)CC(C)(C)C1)C2c1ccc(O)cc1O	27	7*	-18	-42	/	i
CC/C(=N\NC(=O)CNC(=O)/C=C/c1ccc(OC)cc1)c1ccccc1	/	i	-4	-9	/	i
O=C(c1ccc(F)cc1)N1CCC(C(=O)N2CCN(c3ncccn3)CC2)CC1	/	/	-5	/	/	/
CCN(CC)C(=O)c1sc(NC(=O)c2ccoc2C)c(C(=O)OC)c1C	4	i	0	-7	8.4*	i
CC1CN(C(=O)N2c3ccccc3Sc3ccccc32)C(C)CC1=O (configuration not stated)	28	i	122	5.3*	-0.4	i
O=C(NC(=S)Nn1cnc2c(cnn2-c2ccccc2)c1=O)c1ccc(Oc2ccccc2)cc1	18	i	-3	1	18*	i
Cc1ccc(S(=O)(=O)N(C)CC(=O)Nc2nc3ccccc3s2)cc1	20	i	6	-12	-0.016	i
COc1ccccc1C(=O)Nc1onc(C)c1C#N	-4	i	-12	6.2*	0.25	i
C[C@H](NC(=O)[C@@H]1CSC2c3ccccc3C(=O)N21)C(=O)NC1CCCCC1 (some centres not stated)	41	i	8	-7	/	i
Cc1ccc(C(=O)c2ccccc2C(=O)Nc2ccccc2)cc1	2	i	0	-12	/	i
O=C(CNC(=O)/C(=C\c1ccccc1)NC(=O)c1ccc(Br)cc1)OCc1ccccc1	51	i	-21	-6	-5.6*	i
CCCN(C(=O)c1cn(-c2ccccc2)nc1-c1ccc(OC)cc1)C1CCS(=O)(=O)C1 (configuration not stated)	20	i	-11	-1	/	8*
COc1ccc(/C=C/c2cc(=O)c3cc(Cl)ccc3o2)cc1	28	i	18	4.6*	0.32	i
CCOc1ccc(CNC(=S)N/N=C/c2ccc(OC)c(OC)c2)cc1	19	i	6	-5	0.58	i
CCCc1[nH]nc2c1C(c1cccc(OC(=O)c3ccco3)c1)C(C#N)=C(N)O2 (configuration not stated)	14	i	-10	4.6*	-0.093	i
O=C(CSc1nnc(-c2c[nH]c3ccccc23)o1)NCC1CCCO1 (configuration not stated)	/	/	285*	/	/	/
O=C(N/N=C/C1CC2CCC1C2)c1c[nH]c2ccccc12 (configuration not stated)	14	i	8	-3	/	i
SMILES	AI-2 QS modul	KCNQ1 inh	SUMO Mot1 rescue	hERG protect	KCC2 mod	KCNQ1 act
CCc1nnc(NC(=O)CSc2nnc(CNc3ccc(Cl)cc3)o2)s1	18	i	15	-8	/	i
Brc1ccc(C2=CSC3=NCCN23)cc1	14	i	-10	-7	-0.61	i
COc1ccc2nc(NC(=O)C3CCN(S(=O)(=O)c4cccnc4)CC3)sc2c1	?	i	-2	-9	-1.7	i
O=C(NCc1ccccc1Cl)c1cc(C(=O)C2CC2)c[nH]1	11	i	-1	-6	/	i
CC(C)NC(=NCc1ccc(Cl)cc1Cl)Nc1ccccc1	8	6*	6	-5	/	i
CCN(Cc1ccncc1)C(=O)c1cc(COc2ccc(F)cc2Cl)on1	31	i	186	-4	/	i
O=C(NCCc1ccccc1)C1CCCN1S(=O)(=O)c1ccc(Cl)cc1 (configuration not stated)	-7	i	7	-5	/	i
O=C(CN(c1cccc([N+](=O)[O-])c1)S(=O)(=O)c1ccccc1)N1CCCCC1	11	i	341*	-5	/	i
CCN(CC(=O)NCc1ccc(Cl)cc1)C(=O)CSCC(=O)Nc1cccc(C)c1	20	i	8	-9	/	i
O=C(OCc1cccc([N+](=O)[O-])c1)c1ccc2ccccc2n1	-23	i	/	5.2*	-1.2	i
CCCCC(Nc1ncnc2ccccc12)C(=O)O (configuration not stated)	21	i	9	-10	1.2	16*
Clc1ccc(CSc2cc3c(nn2)-c2ccccc2CC3)cc1	15	6*	-16	-15	0.07	i
CC(C)C(NC(=O)c1ccc(C(C)(C)C)cc1)C(=O)Nc1ccc(N2CCOCC2)cc1 (configuration not stated)	/	/	-1	/	/	/
COc1ccc(-c2csc(NC(=O)c3cccc(S(=O)(=O)N4CCN(C)CC4)c3)n2)cc1	23	i	-12	-3	0.76	i
CS(=O)(=O)N(CC(=O)Nc1ccc2c(c1)OCCO2)Cc1ccccc1	4	i	-5	-8	0.075	i
Cc1cc(C)cc(NC(=O)[C@H](NC(=O)[C@@H]2Cc3ccccc3CN2)c2ccccc2)c1	11	i	-6	-17	/	i
O=c1[nH]c(SCc2ccccc2)nc2[nH]ncc12	2	i	-1	-7	-1.5	i
COc1ccc(NC(=O)c2ccc(COCC(F)(F)C(F)F)cc2)cc1	0	i	64	13*	0.16	i
